Test results published in ChEMBL document CHEMBL4270537, “Design and biological evaluation of novel triaryl pyrazoline derivatives with dioxane moiety for selective BRAFV600E inhibition” (Eur J Med Chem, 2018).
Activity calls are given as the source filed them. No cut-off for these calls is given here.

Key:
[1] = biological target: Serine/threonine-protein kinase B-raf (Mus musculus, UniProt P28028, V600E); test: Inhibition of mouse full length GST-tagged BRAF V600E mutant using recombinant human full length N-terminal His-tagged MEK1 as substrate preincubated for 1 hr followed by substrate addition measured after 25 mins
Serine/threonine-protein kinase B-raf (Mus musculus, UniProt P28028, V600E), sequence (P28028 whole entry, looked up, stated change not applied): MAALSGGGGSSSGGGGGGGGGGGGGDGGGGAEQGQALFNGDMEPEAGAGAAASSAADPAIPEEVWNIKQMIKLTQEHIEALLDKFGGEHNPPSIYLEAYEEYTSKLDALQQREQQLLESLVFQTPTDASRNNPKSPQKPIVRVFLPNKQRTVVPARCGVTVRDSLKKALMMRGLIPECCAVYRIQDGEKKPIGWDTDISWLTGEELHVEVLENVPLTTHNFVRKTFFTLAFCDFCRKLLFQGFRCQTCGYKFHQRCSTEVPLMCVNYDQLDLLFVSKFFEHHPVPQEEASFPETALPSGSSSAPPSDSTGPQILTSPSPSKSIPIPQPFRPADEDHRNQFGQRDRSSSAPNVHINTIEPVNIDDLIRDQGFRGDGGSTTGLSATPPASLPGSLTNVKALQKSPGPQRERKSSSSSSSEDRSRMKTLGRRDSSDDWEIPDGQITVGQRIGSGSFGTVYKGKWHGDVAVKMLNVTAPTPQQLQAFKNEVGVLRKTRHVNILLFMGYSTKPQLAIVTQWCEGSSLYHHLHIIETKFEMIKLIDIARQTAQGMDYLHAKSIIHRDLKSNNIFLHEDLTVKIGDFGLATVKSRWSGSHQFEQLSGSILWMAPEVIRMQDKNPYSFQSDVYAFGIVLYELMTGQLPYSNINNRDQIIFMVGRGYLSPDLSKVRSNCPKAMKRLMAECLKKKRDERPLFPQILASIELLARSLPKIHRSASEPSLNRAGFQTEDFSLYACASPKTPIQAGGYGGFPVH

[2] = biological target: Serine/threonine-protein kinase B-raf (Homo sapiens, UniProt P15056); test: Inhibition of recombinant human full length GST-tagged wild type BRAF expressed in baculovirus expression system using recombinant human full length N-terminal His-tagged MEK1 as substrate preincubated for 1 hr followed by substrate addition measured after 25 mins
Serine/threonine-protein kinase B-raf (Homo sapiens, UniProt P15056), sequence (P15056 whole entry): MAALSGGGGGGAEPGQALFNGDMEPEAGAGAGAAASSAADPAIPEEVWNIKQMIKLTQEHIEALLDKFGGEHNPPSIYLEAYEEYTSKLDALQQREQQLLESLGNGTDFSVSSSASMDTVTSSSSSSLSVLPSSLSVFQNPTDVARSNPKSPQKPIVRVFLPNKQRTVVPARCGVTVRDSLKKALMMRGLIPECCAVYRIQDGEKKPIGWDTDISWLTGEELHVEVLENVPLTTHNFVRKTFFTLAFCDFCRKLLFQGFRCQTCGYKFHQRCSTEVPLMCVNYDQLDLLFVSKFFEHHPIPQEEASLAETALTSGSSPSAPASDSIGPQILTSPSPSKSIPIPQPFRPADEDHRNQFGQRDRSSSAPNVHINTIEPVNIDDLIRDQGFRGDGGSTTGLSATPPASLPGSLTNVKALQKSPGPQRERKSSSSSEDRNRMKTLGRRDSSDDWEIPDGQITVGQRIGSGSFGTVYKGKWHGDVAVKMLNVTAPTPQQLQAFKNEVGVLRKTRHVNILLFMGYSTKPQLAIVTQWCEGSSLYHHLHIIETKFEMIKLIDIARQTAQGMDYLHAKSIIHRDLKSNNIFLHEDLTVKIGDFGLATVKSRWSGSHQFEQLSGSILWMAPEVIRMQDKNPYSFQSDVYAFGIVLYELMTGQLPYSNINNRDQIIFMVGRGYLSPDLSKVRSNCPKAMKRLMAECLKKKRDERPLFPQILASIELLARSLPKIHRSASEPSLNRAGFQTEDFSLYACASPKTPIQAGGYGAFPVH

[3] = test system: A-375; test: Antiproliferative activity against human A375 cells after 48 hrs by MTT assay; type: functional; details: A-375, 48 h
In short: (§1)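 MTT reduction assay. Cell lines grown to log phase in DMEM with 10% FBS (A375 in DMEM with sodium pyruvate added), seeded at 10⁴ cells/well in 96-well plates. Three replicate wells per concentration, each assay run three times, GI50 averaged.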

[4] = test system: WM 266-4; test: Antiproliferative activity against human WM266.4 cells after 48 hrs by MTT assay; type: functional; details: WM 266-4, 48 h; in short: as §1
[5] = Antiproliferative activity against human WM1361 cells after 48 hrs by MTT assay; type: functional; details: WM1361, 48 h; in short: as §1
[6] = test system: HT-29; test: Antiproliferative activity against human HT-29 cells after 48 hrs by MTT assay; type: functional; details: HT-29, 48 h; in short: as §1
[7] = test system: HCT-116; test: Antiproliferative activity against human HCT116 cells after 48 hrs by MTT assay; type: functional; details: HCT-116, 48 h; in short: as §1
[8] = biological target: RAF proto-oncogene serine/threonine-protein kinase (Homo sapiens, UniProt P04049, Y340D/Y341D); test: Inhibition of recombinant human GST-tagged c-RAF (306 to 648 residues) Y340D/Y341D mutant expressed in baculovirus expression system using recombinant human full length N-terminal His-tagged MEK1 as substrate preincubated for 1 hr followed by substrate addition measured after 25 mins
RAF proto-oncogene serine/threonine-protein kinase, sequence (P04049 whole entry Y340D/Y341D, the tested form may be a part): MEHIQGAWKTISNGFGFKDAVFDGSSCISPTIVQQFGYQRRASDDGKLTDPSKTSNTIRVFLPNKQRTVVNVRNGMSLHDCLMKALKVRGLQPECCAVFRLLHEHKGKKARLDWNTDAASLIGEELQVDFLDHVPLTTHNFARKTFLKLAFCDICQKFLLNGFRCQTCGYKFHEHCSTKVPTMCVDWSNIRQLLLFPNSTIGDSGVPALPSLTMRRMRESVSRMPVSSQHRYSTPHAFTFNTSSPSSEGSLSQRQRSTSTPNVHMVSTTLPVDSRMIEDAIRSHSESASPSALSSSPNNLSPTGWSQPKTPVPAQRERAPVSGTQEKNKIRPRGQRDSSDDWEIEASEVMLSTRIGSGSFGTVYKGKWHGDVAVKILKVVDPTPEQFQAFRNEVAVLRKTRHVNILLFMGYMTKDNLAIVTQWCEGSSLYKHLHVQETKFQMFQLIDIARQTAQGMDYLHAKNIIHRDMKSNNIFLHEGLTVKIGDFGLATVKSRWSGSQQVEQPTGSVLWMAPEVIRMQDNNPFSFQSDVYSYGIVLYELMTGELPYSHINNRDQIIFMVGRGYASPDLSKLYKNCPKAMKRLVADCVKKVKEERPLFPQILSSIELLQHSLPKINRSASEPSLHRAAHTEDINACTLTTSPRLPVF

[9] = Cytotoxicity against HEK293T cells assessed as decrease in cell viability after 48 hrs by MTT assay; type: cell-based, HEK-293T; details: human; in short: as §1
[10] = Cytotoxicity against human LO2 cells assessed as decrease in cell viability after 48 hrs by MTT assay; type: cell-based, L02; in short: as §1
[11] = biological target: Dual specificity mitogen-activated protein kinase kinase; MEK1/2 (Homo sapiens, UniProt P36507+Q02750); test: Inhibition of MEK1/2 (unknown origin); type: protein assay
[12] = biological target: Mitogen-activated protein kinase 8 (Homo sapiens, UniProt P45983); test: Inhibition of N-terminal flag-tagged JNK1 (unknown origin) expressed in baculovirus expression system after 60 mins in presence of [gamma-32P]ATP by topcount scintillation method
Mitogen-activated protein kinase 8, sequence (P45983 whole entry): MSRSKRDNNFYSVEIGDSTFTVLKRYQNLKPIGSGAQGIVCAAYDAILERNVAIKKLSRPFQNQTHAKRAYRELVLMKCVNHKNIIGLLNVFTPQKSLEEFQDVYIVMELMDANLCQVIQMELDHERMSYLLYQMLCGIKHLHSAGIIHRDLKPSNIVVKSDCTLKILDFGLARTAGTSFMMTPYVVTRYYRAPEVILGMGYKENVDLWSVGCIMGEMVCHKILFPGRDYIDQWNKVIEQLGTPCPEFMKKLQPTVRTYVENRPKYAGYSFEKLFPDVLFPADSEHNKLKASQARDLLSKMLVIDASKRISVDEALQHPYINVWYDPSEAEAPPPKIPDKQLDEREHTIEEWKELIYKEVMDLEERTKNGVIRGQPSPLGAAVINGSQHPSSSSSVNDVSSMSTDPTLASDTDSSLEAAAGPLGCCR
In short: (§2)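 Baculovirus-expressed N-terminal FLAG-tagged kinases in 25 mM HEPES pH 7.5, 10 mM Mg acetate, 1 mM DTT, 0.5 µM ATP plus [γ-³²P]ATP, 50 µL. p38α: 100 ng enzyme, MBP substrate. JNK1: 10 ng enzyme, 1 µg c-Jun. Compound and enzyme preincubated 5 min, ATP started the reaction, 60 min at 30 °C. Stopped with 10% TCA, filtered, washed with 3% phosphoric acid, counted by TopCount.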

[13] = biological target: Mitogen-activated protein kinase 14 (Homo sapiens, UniProt Q16539); test: Inhibition of N-terminal flag-tagged p38alpha (unknown origin) expressed in baculovirus expression system using MBP as substrate preincubated for 5 mins followed by substrate addition measured after 60 mins in presence of [gamma-32P]ATP by topcount scintillation method; in short: as §2
Mitogen-activated protein kinase 14, sequence (Q16539 whole entry): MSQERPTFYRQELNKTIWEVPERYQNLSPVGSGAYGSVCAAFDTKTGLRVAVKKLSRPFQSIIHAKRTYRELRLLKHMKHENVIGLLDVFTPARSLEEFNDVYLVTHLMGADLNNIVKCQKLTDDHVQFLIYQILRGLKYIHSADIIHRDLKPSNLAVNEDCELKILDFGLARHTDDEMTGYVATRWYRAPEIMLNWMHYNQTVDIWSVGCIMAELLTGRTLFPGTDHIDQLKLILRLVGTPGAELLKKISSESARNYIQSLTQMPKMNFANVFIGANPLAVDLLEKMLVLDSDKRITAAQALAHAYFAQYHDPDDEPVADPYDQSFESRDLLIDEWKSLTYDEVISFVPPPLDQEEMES

[14] = test system: Serine/threonine-protein kinase B-raf (Homo sapiens), P15056 [V600E]; test: Inhibition of BRAF V600E mutant in human A375 cells assessed as decrease in MEK1/2 phosphorylation up to 0.3 uM after 30 mins by Western blot analysis; type: cell-based
Serine/threonine-protein kinase B-raf (Homo sapiens), P15056 [V600E], sequence (P15056 whole entry V600E): as the sequence (P15056 whole entry) above, with V600E counted along it

[15] = test system: A-375; test: Antitumor activity against human A375 cells xenografted in nude mouse assessed as tumor weight at 5 mg/kg, ip administered every second day for 14 days and measured on day 15; type: functional
In short: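 A375 cells, 3 × 10⁶ in 0.1 mL cold PBS, injected subcutaneously into right flank of nude mice. Treatment began when tumors reached ~100 mm³; mice randomized, 5 per group. Compound suspended in olive oil, given intraperitoneally every second day for 14 days. Body weight recorded every two days; tumors excised and weighed on day 15.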

[16] = test system: Mus musculus; test: Toxicity in nude mouse xenografted with human A375 cells assessed as body weight loss at 5 mg/kg, ip administered every second day for 14 days and measured every 2 days; type: organism-based; details: in vivo
In short: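 Nude mice bearing subcutaneous right-flank A375 xenografts (3×10⁶ cells in cold PBS) were randomized into groups of 5 at about 100 mm³. Compounds were suspended in olive oil and given intraperitoneally every second day for 14 days. Body weight was recorded every two days.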

Row | IC50 [1] [µM] | IC50 [2] [µM] | GI50 [3] [µM] | GI50 [6] [µM] | GI50 [7] [µM] | Compound | GI50 [4] [µM] | GI50 [5] [µM] | IC50 [8] [µM] | GI50 at 48 h [9] [µM] | GI50 at 48 h [10] [µM] | IC50 [11] [µM] | IC50 [12] [µM] | IC50 [13] [µM] | inhibition [14] | Activity [15] [g] | Activity [16]
1 | 11.1 | 23.1 | 15.7 | 37.6 | 61.2 | Fc1ccc(C2=NN(C(=S)Nc3ccccc3)C(c3ccc4c(c3)OCCO4)C2)cc1 (stereo not given) | 22.5 | 65.3 | – | – | – | – | – | – | – | – | –
2 | 57.2 | > 200 | 78.1 | 153 | > 200 | O=[N+]([O-])c1ccc(C2=NN(C(=S)Nc3ccccc3)C(c3ccc4c(c3)OCCO4)C2)cc1 (stereo not given) | 105 | > 200 | – | – | – | – | – | – | – | – | –
3 | 0.82 | 21.3 | 1.85 | 6.63 | 57.6 | S=C(Nc1ccccc1)N1N=C(c2ccccc2)CC1c1ccc2c(c1)OCCO2 (stereo not given) | 3.18 | 58.5 | – | – | – | – | – | – | – | – | –
4 | > 200 | 124 | > 200 | > 200 | 195 | S=C(Nc1ccccc1)N1N=C(c2ccccc2Br)CC1c1ccc2c(c1)OCCO2 (stereo not given) | > 200 | > 200 | – | – | – | – | – | – | – | – | –
5 | 12.1 | > 200 | 20.3 | 30.5 | > 200 | COc1ccccc1C1=NN(C(=S)Nc2ccccc2)C(c2ccc3c(c2)OCCO3)C1 (stereo not given) | 25.8 | > 200 | – | – | – | – | – | – | – | – | –

The next lines start with the compound.

Row | Compound | IC50 [1] [µM] | IC50 [2] [µM] | GI50 [3] [µM] | GI50 [6] [µM] | GI50 [7] [µM] | GI50 [4] [µM] | GI50 [5] [µM] | IC50 [8] [µM] | GI50 at 48 h [9] [µM] | GI50 at 48 h [10] [µM] | IC50 [11] [µM] | IC50 [12] [µM] | IC50 [13] [µM] | inhibition [14] | Activity [15] [g] | Activity [16]
6 | S=C(Nc1ccccc1)N1N=C(c2ccc(Cl)c(Cl)c2)CC1c1ccc2c(c1)OCCO2 (stereo not given) | 30.6 | 39.3 | 41.9 | 95.3 | 125 | 58.7 | 122 | – | – | – | – | – | – | – | – | –
7 | S=C(Nc1ccccc1)N1N=C(c2cccs2)CC1c1ccc2c(c1)OCCO2 (stereo not given) | 78.3 | 5.21 | 121 | 188 | 8.19 | 154 | 7.96 | – | – | – | – | – | – | – | – | –
8 | S=C(Nc1ccccc1)N1N=C(c2ccc(OCc3ccccc3)cc2)CC1c1ccc2c(c1)OCCO2 (stereo not given) | 0.01 | 5.23 | 0.35 | 0.86 | 8.53 | 0.42 | 8.23 | 3.15 | 175 | > 200 | 176 | 88.9 | > 200 | Active | – | –
9 | CCCS(=O)(=O)Nc1ccc(F)c(C(=O)c2c[nH]c3ncc(-c4ccc(Cl)cc4)cc23)c1F [VEMURAFENIB] | – | – | 0.95 | 1.88 | 25.2 | 0.21 | 20.8 | – | – | – | – | – | – | – | 0.41 | Non-Toxic
10 | S=C(Nc1ccccc1)N1N=C(c2ccc(Br)cc2)CC1c1ccc2c(c1)OCCO2 (stereo not given) | 0.05 | 18.7 | 0.47 | 2.58 | 32.1 | 0.87 | 37.5 | 17.6 | 152 | 188 | 188 | 93.6 | > 200 | – | – | –
11 | CSc1ccc(C2=NN(C(=S)Nc3ccccc3)C(c3ccc4c(c3)OCCO4)C2)cc1 (stereo not given) | 84.3 | 156 | 159 | > 200 | 193 | 197 | 187 | – | – | – | – | – | – | – | – | –
12 | FC(F)(F)c1ccc(C2=NN(C(=S)Nc3ccccc3)C(c3ccc4c(c3)OCCO4)C2)cc1 (stereo not given) | 29.5 | 35.6 | 43.5 | 97.5 | 112 | 52.4 | 123 | – | – | – | – | – | – | – | – | –
13 | S=C(Nc1ccccc1)N1N=C(c2ccc(Cl)cc2)CC1c1ccc2c(c1)OCCO2 (stereo not given) | 135 | > 200 | 195 | 187 | > 200 | > 200 | > 200 | – | – | – | – | – | – | – | – | –
14 | S=C(Nc1ccccc1)N1N=C(c2cccc(Cl)c2)CC1c1ccc2c(c1)OCCO2 (stereo not given) | > 200 | 95.9 | > 200 | > 200 | 138 | > 200 | 153 | – | – | – | – | – | – | – | – | –
15 | Cc1ccc(C2=NN(C(=S)Nc3ccccc3)C(c3ccc4c(c3)OCCO4)C2)cc1 (stereo not given) | 4.28 | > 200 | 6.32 | 19.5 | > 200 | 10.3 | > 200 | – | – | – | – | – | – | – | – | –
16 | Cc1ccc(C2=NN(C(=S)Nc3ccccc3)C(c3ccc4c(c3)OCCO4)C2)cc1C (stereo not given) | 38.9 | 48.9 | 61.3 | 133 | 144 | 70.5 | 148 | – | – | – | – | – | – | – | – | –
